# Source: ChEMBL document CHEMBL4811269, “Design, synthesis and antibacterial evaluation of novel C-11, C-9 or C-2'-substituted 3-O-descladinosyl-3-ketoclarithromycin derivatives” (Bioorg Med Chem Lett, 2021)
# Legend:
# [1] = test system: Staphylococcus aureus; assay: Antibacterial activity against methicillin-resistant Staphylococcus aureus ATCC 43300 by broth microdilution method; type: functional
# In short: (§1)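 MIC by standard NCCLS broth microdilution against resistant S. aureus strains, reported in µg/mL. Clarithromycin and azithromycin were run alongside as references.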
# [2] = test system: Staphylococcus aureus; assay: Antibacterial activity against penicillin-resistant Staphylococcus aureus ATCC 31007 by broth microdilution method; type: functional; in short: as §1
# [3] = test system: Streptococcus pneumoniae; assay: Antibacterial activity against erythromycin-resistant Streptococcus pneumoniae B1 by broth microdilution method; type: functional
# In short: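 MIC by standard NCCLS broth microdilution, reported in µg/mL. The strain expresses the ermB gene. Clarithromycin and azithromycin were run alongside as references.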
# [4] = test system: Streptococcus pneumoniae; assay: Antibacterial activity against erythromycin-resistant Streptococcus pneumoniae AB11 by broth microdilution method; type: functional
# In short: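 MIC by standard NCCLS broth microdilution, reported in µg/mL. The strain expresses the ermB and mefA genes. Clarithromycin and azithromycin were run alongside as references.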
# [5] = test system: Streptococcus pyogenes; assay: Antibacterial activity against erythromycin-resistant Streptococcus pyogenes R1 by broth microdilution method; type: functional
# In short: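 MIC by standard NCCLS broth microdilution, reported in µg/mL. The strain is a clinically isolated erythromycin-resistant strain. Clarithromycin and azithromycin were run alongside as references.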
# [6] = test system: Pseudomonas aeruginosa; assay: Antibacterial activity against penicillin-susceptible Pseudomonas aeruginosa ATCC 27853 by broth microdilution method; type: functional
# In short: (§2)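 MIC determined by standard broth microdilution per NCCLS recommendations, read as minimal inhibitory concentration in µg/mL. Standard ATCC strains tested alongside the other panel strains, with clarithromycin and azithromycin as reference agents.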
# [7] = test system: Staphylococcus aureus; assay: Antibacterial activity against erythromycin-susceptible Staphylococcus aureus ATCC 25923 by broth microdilution method; type: functional; in short: as §2
# [8] = test system: Bacillus subtilis; assay: Antibacterial activity against penicillin-susceptible Bacillus subtilis ATCC9372 by broth microdilution method; type: functional; in short: as §2
# [9] = Chemical stability of the compound in pH 7.4 phosphate solution after 24 hrs by HPLC analysis; type: physicochemical; settings: buffer, pH 7.4, 24 h
# In short: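 Compound held in phosphate solution (pH = 7.4) at 25 °C and monitored by HPLC over 24 h. Stability judged from change in peak area.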
Compound,MIC [1],MIC [2],MIC [3],MIC [4],MIC [5],MIC [6],MIC [7],MIC [8],Stabilty [9]
CO[C@]1(C)C[C@@H](C)[C@H](OC(=O)c2cccc(C(F)(F)F)c2)[C@H](C)CN(C)CCOC(=O)[C@H](C)C(=O)[C@H](C)[C@H]1O[C@@H]1O[C@H](C)C[C@H](N(C)C)[C@H]1OC(=O)c1cccc(C(F)(F)F)c1,> 256 µg/mL,> 256 µg/mL,> 256 µg/mL,> 256 µg/mL,> 256 µg/mL,> 128 µg/mL,128 µg/mL,> 128 µg/mL,Stable
CO[C@]1(C)C[C@@H](C)[C@H](OC(=O)c2ccc(Cl)cc2)[C@H](C)CN(C)CCOC(=O)[C@H](C)C(=O)[C@H](C)[C@H]1O[C@@H]1O[C@H](C)C[C@H](N(C)C)[C@H]1OC(=O)c1ccc(Cl)cc1,> 256 µg/mL,> 256 µg/mL,128 µg/mL,> 256 µg/mL,> 256 µg/mL,> 128 µg/mL,128 µg/mL,> 128 µg/mL,Stable
